# JMJD2C inh – human JMJD2C demethylase inhibition. inhibition, % at 2.35 µM. Q9H3R0. AID 2099. GST-JMJD2C(1-420) H3K9me3 demethylation, DELFIA europium. 330,000 tested, 0.069% active;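 active = more than half of a compound's replicate wells show inhibition beyond 50%, single wells judged on their own value; inconclusive = some, but no more than half, of replicates pass 50% inhibition; inactive = no replicate passes 50% inhibition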;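 also: signal counts dimethyl H3K9 product captured on neutravidin plate; 0% = median of DMSO wells and 100% = 0.3 times that DMSO median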
# TDP2 inh – TDP2 (human) inhibition, absorbance primary screen; AID 720702; O95551; inhibition, % at 12.8 µM; 370,000 tested, 0.34% active; recombinant TDP2, T5PNP hydrolysis, p-nitrophenol absorbance 415 nm;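 active = inhibition above the mean of all tested compounds plus 3 SD, set per campaign, cut at about 25% in these data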;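 also: 0% = DMSO with enzyme and 100% = buffer with substrate but no TDP2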
#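 Assay system: recombinant human TDP2 / Reagent: T5PNP substrate at 5 mM, a TopII-DNA adduct mimic / Measured by: epi absorbance from released p-nitrophenol / Evaluation: % inhibition relative to enzyme-containing and enzyme-free wells / Control set: enzyme-free and DMSO wells / Replicates: each compound tested once, singlicate / Schedule: enzyme reaction with compound for 2 h at 37 °C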
# PAD4 inh – PAD4 (human) enzyme inhibition; 330,000 tested, 0.41% active; recombinant PAD4, RCA probe fluorescence polarization; AID 485272; inhibition, % at 6.36 µM;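 active = percent inhibition above a cutoff equal to the mean of all tested compounds plus 3 SD, cut at about 15% in these data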;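 also: 0% = PAD4 with RCA probe and DMSO and 100% = probe without PAD4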
# Apaf1 inhib – inhibitors of human Apaf-1 apoptosome | reconstituted apoptosome caspase-3 activity, DEVD-Rh110 fluorescence | inhibition, % at 20 µM | 330,000 tested, 0.71% active; active = inhibition of at least 40% at 20 µM;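 also: plate controls were DMSO wells for no effect and DEVD-CHO caspase inhibitor wells for full effect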
#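 Medium: Hepes buffer, pH 7.5 / System: biochemical Apaf-1 apoptosome reconstitution / Measured by: Rh110 fluorescence, excitation 480 nm, emission 540 nm / Times: compound with Apaf-1, dATP, procaspase-3 30 min, then 50 min reaction, room temperature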
# GSTO1 counter – blocks human GSTO1 in RBBP9 counter-screen; P78417; recombinant GSTO1, activity-based probe fluorescence polarization; inhibition, % at 5.96 µM; 300,000 tested, 1.1% active;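 active = inhibition above the campaign mean inhibition plus 3 SD, cut at about 35% in these data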;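 also: 0% = GSTO1-1 with DMSO and 100% = wells lacking GSTO1-1 enzyme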
# UBC9 SUMO inh – SUMOylation inhibition; P63279; HTRF SUMOylation assay, SAE1/SAE2 + UBC9, in vitro; inhibition, % at 35 µM; 290,000 tested, 0.36% active; AID 2006; in the data active = inhibition above about 50%, passing the limit was not always enough; inconclusive = no clear call, values can overlap the other calls
# TDP2 inh conf – human TDP2 inhibition, confirmation | shares compounds with TDP2 inh | recombinant human TDP2, absorbance read-out | inhibition, % at 12.8 µM | 1,100 tested, 22% active; in the data active = inhibition above about 25%;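 also: 0% = vehicle with enzyme and 100% = no enzyme buffer only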
# * hit, by the source's call; ? = inconclusive; · = no result given. This is a sample that favours compounds with a hit; in the whole collection about 1.6% have one here.
SMILES,JMJD2C inh,TDP2 inh,PAD4 inh,Apaf1 inhib,GSTO1 counter,UBC9 SUMO inh,TDP2 inh conf
O=C(CN1C(=O)S/C(=C\c2ccc(F)cc2)C1=O)Nc1cccc(S(=O)(=O)NCc2ccco2)c1,27.7,27.2*,0.7,18.5,-1.3,-36.4,0.2
Cc1ccc(C(=O)N(C)Cc2ccccc2)cc1S(=O)(=O)N1CCOCC1,12.4,0.2,1.4,-2.4,3.1,2.5,·
Cc1ccc(NC(=O)CSCc2cc(=O)n3ccsc3n2)c(C)c1,1.6,33.5*,-3.2,-0.3,2.5,-12.4,5.8
COCCNC(=O)/C(C#N)=C/c1ccc(O)c([N+](=O)[O-])c1,23.9,-6.7,-0.9,-9.3,11.1,29.5,·
COc1cc(Cc2nccc3cc(OC)c(OC)cc23)c(S(=O)(=O)O)cc1OC,3.3,40.5*,-13.2,1.6,6.4,-15.1,3.6
CCOC(=O)C1=C(C)OC(N)=C(C#N)C1c1c(C)nn(-c2ccccc2)c1Cl (stereo not drawn),1.7,6.6,-3.4,21.2,-2.9,7.1,·
Nc1[nH]c(C(=O)c2ccccc2)c(-c2cccc3ccccc23)c1C(=O)c1c(-c2ccccc2)[nH]c2ccccc12,·,-3.6,·,·,·,·,·
CC(NC1=CC(=O)c2cccnc2C1=O)C(O)c1ccccc1 (stereo not drawn),·,57.0*,·,·,·,·,71.2*
CN(C)c1cccc(C(=O)OCC(=O)N(Cc2ccccc2)C2CCS(=O)(=O)C2)c1 (stereo not drawn),5.8,38.5*,0.3,5.5,2.4,-12.1,-11.0
COc1cc(CCNC2=CC(=O)c3ncccc3C2=O)ccc1O,·,28.9*,·,·,·,·,34.9*
COc1ccc(NC(=O)CSc2ncnc3scc(-c4ccc(C)cc4)c23)cc1OC,·,-3.5,·,·,·,·,·
O=C(NCc1ccccc1)OCCN1C(=O)CCC12CCC(c1ccc(Cl)cc1)CC2 (stereo not drawn),·,-12.4,·,·,·,·,·
O=C(NCc1ccc(Cl)cc1)O[C@H]1CC[C@@]23CCCN2C(=O)CCC[C@H]3C1,·,-3.5,·,·,·,·,·
O=[N+]([O-])c1ccc(COc2cccc(CNc3ccc(F)cc3)c2)cc1,2.2,-3.0,-2.8,-2.7,0.5,-18.2,·
O=C(NCc1cccnc1)c1ccc2c(c1)N(Cc1ccccc1)CCS2,-2.1,24.9*,-2.1,7.1,4.5,15.6,-3.4
N#Cc1ccc(Cn2ccc3ccc(-c4ccc5ccn(C(=O)C6CCCCC6)c5c4)cc32)cc1,·,6.5,·,·,·,·,·
O=C(N/N=C/c1cc(Cl)ccc1O)c1cccnc1,0.8,59.7*,-1.3,-11.0,-1.1,-0.4,-12.8
C=CCCC1(CCC)C(=O)/C(=C(\O)c2ccccc2)C(=O)C(CCC)=C1OC (stereo not drawn),·,-3.6,·,·,·,·,·
COc1cc(C(=S)N2CCCCC2)ccc1OCC(=O)Nc1ccc(F)cc1,9.6,50.5*,-0.6,14.4,2.6,5.2,-4.2
O=C(NC1CCCC1)C(c1ccc(N2CCOCC2)cc1)N(Cc1ccccc1)C(=O)c1ccco1 (stereo not drawn),-27.0,32.2*,-0.1,6.2,-1.1,-1.3,-7.2
COc1cc(C(CC(=O)Nc2ncccc2C)N2Cc3ccccc3C2=O)cc(OC)c1OC (stereo not drawn),-7.7,26.0*,-4.7,-2.1,12.0,-5.1,-2.9
Cn1cccc1C(=O)N1CCN(S(=O)(=O)c2ccc(F)cc2)CC1,·,2.7,·,·,·,·,·
O=C(Nc1ccccc1)n1ccc2ccc(-c3ccc4cc[nH]c4c3)cc21,·,-3.8,·,·,·,·,·
Cc1ccc(OCCN2CCCC2)cc1,-11.4,24.6*,0.5,-6.3,-1.7,4.8,11.4
C#CCN(CC=C)Cc1ccc(OC)cc1OC,·,7.3,·,·,·,·,·
Nc1nnc(CC(=O)N/N=C/c2cccc([N+](=O)[O-])c2)s1,0.1,-5.3,3.2,-7.7,1.8,7.0,·

# Assay outcomes from PubChem BioAssay.
